In brackets after ≈: the same amount, converted by molar mass. Several values for one entry are separate records, joined by “and”; a condition that tells them apart may be missing. Equal values may be shown once.
What was measured:
[1] = system: RIP1 pathway activation (CCL4 release in human whole blood); experiment: PK-PD modeling; type: cell-based
Method in brief: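 CCL4 inhibition from the ex vivo stimulated whole-blood assay was related to GDC-8264 plasma concentrations measured in the same volunteers by PK-PD modelling. The model estimated the IC50 and the maximal target inhibition.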

[2] = system: RIP1 pathway activation (CCL4 release in human whole blood); experiment: Ex vivo TBZ stimulation assay of whole blood for CCL4 secretion; type: cell-based
Method in brief: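 Whole blood from healthy volunteers in the single- and multiple-ascending-dose stages, collected across the dosing periods, stimulated ex vivo to activate the RIP1-mediated necroptosis pathway; secreted CCL4 measured. Inhibition derived by normalising CCL4 levels to each subject's baseline, then adjusting to the maximum inhibition and SD per cohort. Placebo subjects were sampled in parallel.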

[3] = Plasma pharmacokinetics after single and multiple oral doses; type: in vivo, human; conditions: for AUC / concentration at 24 h / Cmax / Tmax / Vd/F / half-life: human, plasma, oral; for AUC: AUC0-τ; for Cmax: C max; for Vd/F: V z/F
Method in brief: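 Healthy adults received once-daily oral doses of 50 or 100 mg (8 active: 2 placebo) for up to 14 days, in the morning after an overnight fast of at least 8 h. Plasma was sampled after the first dose through 16 h, predose on days 2, 4 and 7, and through 72 h after the day-14 dose. Concentrations were measured by LC-MS/MS (LLOQ 0.0500 ng/mL). Parameters came from noncompartmental analysis: accumulation ratios day 14 versus day 1, CL/F as dose/AUC0-inf. Values given as geometric mean (geometric CV%).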

Food effect on plasma PK = type: in vivo, human
Method in brief: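 The same healthy subjects from the 75-mg fasted single-dose cohort, after a washout of at least five half-lives, fasted 8 h, ate a high-fat breakfast within 20 min and received a single oral 75 mg dose or placebo 30 min after breakfast began. Plasma was sampled predose, through 72 h and on day 7. Concentrations were measured by LC-MS/MS (LLOQ 0.0500 ng/mL). Relative bioavailability versus fasted dosing was based on AUC and Cmax.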

[4] = MAD both doses, comparable between day 1 and day 14
[5] = MAD 50 mg q.d., n=5, geometric mean (geometric CV%)
[6] = MAD 100 mg q.d., n=7, geometric mean (geometric CV%)
[7] = 50 mg, MAD 50 mg q.d., Day 1, n=5, geometric mean (geometric CV%)
[8] = 50 mg, MAD 50 mg q.d., Day 14, n=5, geometric mean (geometric CV%)
[9] = 100 mg, MAD 100 mg q.d., Day 1, n=7, geometric mean (geometric CV%)
[10] = 100 mg, MAD 100 mg q.d., Day 14, n=7, geometric mean (geometric CV%)

In the case of `O=C(c1nc2n(n1)[C@H](c1ccccc1)C[C@@H]2F)C1CC1` [GDC‐8264], the IC50 ([1]; Homo sapiens, read-out: half-maximal inhibitory concentration (IC50) for the inhibition of CCL4 release) is reported as 0.58 ng/mL (≈ 2.14 nM), the “maximal inhibition of the target” value ([1]; estimated by PK-PD (Emax) modeling) is reported as 99.4% and the “timepoint through which >90% inhibition of CCL4 was sustained” value ([2]; SAD 5- and 25-mg cohorts) is reported as at least 48 h. For the same molecule, the “timepoint through which >90% inhibition of CCL4 was sustained” value ([2]; SAD 75-, 150-, and 225-mg cohorts) was at least 72 h, the “levels of CCL4” value ([2]; SAD 150-mg cohort, 144-h timepoint) was “comparable to the placebo cohort” and the “group mean inhibition of CCL4 production” value ([2]; SAD 225-mg cohort, 144 h, mean ± SD, placebo 17% ± 3%) was 49% ± 9%. The “inhibition of CCL4” value ([2]; all SAD cohorts (5-225 mg), 1.5 h postdose) was “greater than 90%”, the CL/F ([3]; MAD 50 mg q.d., Day 14, n=5, geometric mean (geometric CV%)) was 4.96 (14.1) L/h and the “ARAUC (accumulation ratio based on AUC0-τ of day 14 versus day 1)” value [3, 5] was 1.39 (4.8). The “ARCmax (accumulation ratio based on C max of day 14 versus day 1)” value [3, 5] was 1.37 (18.3), the CL/F ([3]; MAD 100 mg q.d., Day 14, n=7, geometric mean (geometric CV%)) was 4.72 (15.2) L/h and the “ARAUC (accumulation ratio based on AUC0-τ of day 14 versus day 1)” value [3, 6] was 1.31 (17.7). The “ARCmax (accumulation ratio based on C max of day 14 versus day 1)” value [3, 6] was 1.41 (27.3), the “day on which steady-state trough concentrations were observed” value ([3]; MAD, daily doses) was 4 days and the CL/F ([3]; SAD 5 mg single oral dose, fasted, n=6, geometric mean (geometric CV%)) was 4.71 (10.0) L/h. For the same molecule, the CL/F ([3]; SAD 25 mg single oral dose, fasted, n=6, geometric mean (geometric CV%)) was 5.08 (30.3) L/h, the CL/F ([3]; SAD 75 mg single oral dose, fasted, n=5, geometric mean (geometric CV%)) was 5.70 (19.0) L/h and the CL/F ([3]; SAD 75 mg single oral dose, high fat meal, n=5, geometric mean (geometric CV%)) was 5.79 (23.2) L/h. The CL/F ([3]; SAD 150 mg single oral dose, fasted, n=5, geometric mean (geometric CV%)) was 5.40 (18.4) L/h, the CL/F ([3]; SAD 225 mg single oral dose, fasted, n=6, geometric mean (geometric CV%)) was 4.81 (6.7) L/h and the AUC [3, 7] was 7270 ng·h/mL. It also gave an AUC [3, 8] of 10100 ng·h/mL, a concentration at 24 h ([3]; 50 mg, C24, MAD 50 mg q.d., Day 1, n=5, geometric mean (geometric CV%)) of 151 ng/mL and a Cmax [3, 7] of 610 ng/mL. For the same molecule, the Cmax [3, 8] was 836 ng/mL, the Tmax ([3]; 50 mg, T max, MAD 50 mg q.d., Day 1, n=5, median (range)) was 3 h and the Tmax ([3]; 50 mg, T max, MAD 50 mg q.d., Day 14, n=5, median (range)) was 2.5 h. It also gave a Vd/F [3, 8] of 80.3 L, a half-life ([3]; 50 mg, t 1/2, MAD 50 mg q.d., Day 14, n=5, geometric mean (geometric CV%)) of 672 min and an AUC [3, 9] of 16200 ng·h/mL. For the same molecule, the AUC [3, 10] was 21200 ng·h/mL, the concentration at 24 h ([3]; 100 mg, C24, MAD 100 mg q.d., Day 1, n=7, geometric mean (geometric CV%)) was 342 ng/mL and the Cmax [3, 9] was 1180 ng/mL. It also gave a Cmax [3, 10] of 1660 ng/mL, a Tmax ([3]; 100 mg, T max, MAD 100 mg q.d., Day 1, n=7, median (range)) of 3 h and a Tmax ([3]; 100 mg, T max, MAD 100 mg q.d., Day 14, n=7, median (range)) of 2.5 h. For the same molecule, the Vd/F [3, 10] was 77.4 L, the half-life ([3]; 100 mg, t 1/2, MAD 100 mg q.d., Day 14, n=7, geometric mean (geometric CV%)) was 684 min and the half-life ([3]; mean half-life, tablet formulation) was 660 to 780 min. For the same molecule, the half-life ([3]; mean terminal half-life, range of means across single doses) was 600 to 780 min, the Tmax ([3]; median T max, SAD 5- and 25-mg doses (suspension formulation)) was 1.3 to 1.9 h and the Tmax ([3]; median T max, SAD 75-225-mg doses (tablet formulation)) was 3 to 4 h. The Tmax ([3]; median T max, overall, as summarised in the discussion) was 2.5 to 4 h, the “accumulation ratio [AR]” value ([3]; multiple dosing q.d. up to 14 days, steady state) was ~ 1.4 and 1.3–1.4 and the “effect of a high-fat meal on the PKs” value (Food effect on plasma PK; 75 mg single dose) was “no significant effect”. The “delay of median T max after a high-fat meal” value (Food effect on plasma PK; 75 mg, compared to the fasted state) was 1 h and the “Geometric mean CLr0-τ” value [4] was ~ 0.008 L/h.

Source: PMC10582670 (Clinical and Translational Science, 2023)
